Reference: ChEMBL document CHEMBL1150829, “Novel cytotoxic 4-phenylfuranocoumarins from Calophyllum dispar” (2001)
In brackets after ≈: the same amount, converted by molar mass.

Tests used:
KB [1] = test: Cytotoxicity against human KB cells after 72 hrs by neutral red staining; assay type: functional; settings: read-out: ED50 (the source's name)
Procedure, shortened: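 Human nasopharyngeal carcinoma KB cells exposed in triplicate to five concentrations (50 to 0.01 µg/mL) of pure compound, or none, for 72 h at 37 °C. Living cells stained with neutral red and optical density read at 540 nm. ED50 is the concentration inhibiting cell growth to 50% of control.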

KB [2] = test: Growth inhibition of human KB cells at 5 to 6 ug/mL after 72 hrs by neutral red staining; assay type: functional

In the case of `CCCC(=O)c1c2c(c3oc(=O)cc(-c4ccccc4)c3c1O)C[C@@H](C(C)(C)O)O2`, the EC50 (KB [1]) is reported as 6 µg/mL (≈ 14.7 µM).
In the case of `CCC(C)C(=O)c1c(O)c2c(c3c(-c4ccccc4)cc(=O)oc13)O[C@H](C(C)(C)O)C2` (stereo not given in full), the Inhibition (KB [2]) is reported as 50% and the EC50 (KB [1]) is reported as 15 µg/mL (≈ 35.5 µM).
`CC(C)CC(=O)c1c2c(c3oc(=O)cc(-c4ccccc4)c3c1O)C[C@@H](C(C)(C)O)O2` [CYCLOMAMMEISIN] gave an EC50 (KB [1]) of 6 µg/mL (≈ 14.2 µM).
For `C=C(C)[C@@H]1Cc2c(c(C(=O)CC(C)C)c(O)c3c(-c4ccccc4)cc(=O)oc23)O1`, the EC50 (KB [1]) was 40 µg/mL (≈ 98.9 µM).
`CCCC(=O)c1c(O)c2c(c3c(-c4ccccc4)cc(=O)oc13)O[C@H](C(C)(C)O)C2` gave an Inhibition (KB [2]) of 50%.
With `CCC(C)C(=O)c1c2c(c3oc(=O)cc(-c4ccccc4)c3c1O)C[C@@H](C(C)(C)O)O2` (stereo not given in full) the EC50 (KB [1]) was 5 µg/mL (≈ 11.8 µM).
`CC(C)CC(=O)c1c(O)c2c(c3c(-c4ccccc4)cc(=O)oc13)O[C@H](C(C)(C)O)C2` gave an Inhibition (KB [2]) of 50% and an EC50 (KB [1]) of 9 µg/mL (≈ 21.3 µM).
For `COc1cccc2c1C(=O)c1c(O)c3c(c(O)c1C2=O)C[C@@](O)(C(=O)CO)C[C@@H]3O[C@H]1C[C@H](N)[C@H](O)[C@H](C)O1` [DOXORUBICIN], the EC50 (KB [1]) was 0.058 µg/mL (≈ 0.107 µM).
